# According to ChEMBL document CHEMBL1150958, “Growth-inhibitory activities of benzofuran and chromene derivatives toward Tenebrio molitor” (1998):
# What was measured:
# Tenebrio molitor [1] = experiment: Growth inhibition of last instar larvae of Tenebrio molitor assessed as duration of pupal stage at 120 ug/larvae, applied topically measured every 24 hrs for 30 days; type: functional
# Method in brief: (§1)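 Last-instar T. molitor larvae (113–160 mg, from a stock culture kept on wheat bran) were dosed once, topically on the ventral abdominal segments by microsyringe, with 2 µL acetone solution (120 µg compound per larva). Solvent-only controls were included. Larvae were unfed. Pupation and pupal-stage length were scored every 24 h to day 30. n = 60, mean (SE). Pupation was analysed by χ² test and pupal duration by Dunnett test.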
# Tenebrio molitor [2] = experiment: Growth inhibition of last instar larvae of Tenebrio molitor assessed as successful pupation at 120 ug/larvae, applied topically measured every 24 hrs for 30 days; type: functional; parameters: scale not given: the % may be the effect or the level left; method in brief: as §1
Compound,Activity (Tenebrio molitor [1]) [days],Activity (Tenebrio molitor [2]) [%]
C=C(COC(C)=O)[C@@H]1Cc2cc(C(C)=O)c(O)cc2O1,11.2,73.3
CC(=O)c1ccc2c(c1)C(=O)CC(C)(C)O2,12.1,87
C=C(CO)[C@@H]1Cc2cc(C(C)=O)c(O)cc2O1,11.6,73
C=C(COC(C)=O)[C@@H]1Cc2cc(C(C)=O)ccc2O1,9.8,75
CC(=O)c1cc2c(cc1O)OC(C)(C)C=C2 [DEMETHYLENCECALIN],11.5,66.6
C=C(CO)[C@@H]1Cc2cc(C(C)=O)ccc2O1 [BITALIN A],8.6,75
O=C(O)/C=C/c1ccc(O)cc1 [COUMARIC ACID],10,87
COC(=O)/C=C/c1ccc2c(c1)CCC(C)(C)O2,7,87
O=C(O)/C=C/c1ccccc1 [CINNAMIC ACID],8.7,92
CC(C)=CCc1cc(/C=C/C(=O)O)ccc1O [DRUPANIN],13,63
CC(C)CCc1cc(CCC(=O)O)ccc1O,10.2,50
C=C(C)c1cc2cc(C(C)=O)c(O)cc2o1 [EUPARIN],10.5,83
CC(=O)c1ccc(O)c(C(=O)C=C(C)C)c1,11.4,75
C=C(COC(=O)/C=C/c1ccc(O)cc1)[C@@H]1Cc2cc(C(C)=O)ccc2O1,10.5,26
